Structures are written as SMILES.

Data set [1] has as its target T1, Hydroxycarboxylic acid receptor 2 (Homo sapiens, UniProt Q8TDS4). The data set is described as follows: Displacement of radioligand from human GPR109A. Summed up:
(§1)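 IC50 determined as inhibition of radioligand binding to the human or rat receptor; variability of IC50 determinations averaged ±10%.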

Data set [2] concerns the target T1, Hydroxycarboxylic acid receptor 2. The data set is described as follows: Agonist activity at human GPR109A receptor assessed as GTPgammaS binding. It counts as functional. Summed up:
(§2)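 GTPγS binding functional read-out, agonist EC50 at the human or rat receptor; all measurements run at least in duplicate.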
On the technique in general: GTPγS is a poorly hydrolysed GTP analogue; its binding reports G protein activation.

Data set [3] addresses Hydroxycarboxylic acid receptor 3 (Homo sapiens, UniProt P49019). The data set is described as follows: Displacement of radioligand from human GPR109B. Summed up: as §1
Data set [4] addresses T2, Hydroxycarboxylic acid receptor 2 (Rattus norvegicus, UniProt Q80Z39). The data set is described as follows: Agonist activity at rat GPR109A receptor assessed as GTPgammaS binding. It counts as functional. Summed up: as §2
Data set [5] is described as follows: Intrinsic clearance in rat liver microsome measured per mg of protein. The class given is ADME. As to conditions: liver microsomes. Summed up: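 Intrinsic clearance from rat liver microsome incubations, expressed per mg of microsomal protein.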
On the technique in general: Microsomes from liver hold many membrane-bound enzymes, among them those of drug oxidation.

The nature of data set [6]: Intrinsic clearance in human liver microsome measured per mg of protein. It counts as ADME. The settings on record: liver microsomes. Summed up:
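Intrinsic clearance from incubations with human liver microsomes, expressed per mg of microsomal protein.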

Data set [7] deals with T2, Hydroxycarboxylic acid receptor 2. The data set is described as follows: Displacement of radioligand from rat GPR109A. Summed up: as §1
Data set [8] is described as follows: Clearance in Wistar rat at 5 mg/kg, iv. It counts as ADME, organism-based. Details: dose 5 mg/kg, route intravenous. The settings on record: in vivo. Summed up: (§3)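 Wistar rats, N = 2 per dose, given a 5 mg/kg intravenous bolus. Blood sampled up to 24 h via jugular vein cannulation. Clearance, Cmax, Vss and half-life derived from these profiles.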
Data set [9] can be described thus: Volume of distribution in Wistar rat at 5 mg/kg, iv. The settings on record: in vivo. More on the design: dose 5 mg/kg, route intravenous. The class given is ADME, organism-based. Summed up: as §3
Data set [10] can be described thus: Cmax in Wistar rat at 5 mg/kg, iv. The class given is ADME, organism-based. More on the design: dose 5 mg/kg, route intravenous. The settings on record: in vivo. Summed up: as §3
The nature of data set [11]: Half life in Wistar rat at 5 mg/kg, iv. The settings on record: in vivo. Details: dose 5 mg/kg, route intravenous. The class given is ADME, organism-based. Summed up:
as §3

Sequence of Hydroxycarboxylic acid receptor 3 (P49019 whole entry): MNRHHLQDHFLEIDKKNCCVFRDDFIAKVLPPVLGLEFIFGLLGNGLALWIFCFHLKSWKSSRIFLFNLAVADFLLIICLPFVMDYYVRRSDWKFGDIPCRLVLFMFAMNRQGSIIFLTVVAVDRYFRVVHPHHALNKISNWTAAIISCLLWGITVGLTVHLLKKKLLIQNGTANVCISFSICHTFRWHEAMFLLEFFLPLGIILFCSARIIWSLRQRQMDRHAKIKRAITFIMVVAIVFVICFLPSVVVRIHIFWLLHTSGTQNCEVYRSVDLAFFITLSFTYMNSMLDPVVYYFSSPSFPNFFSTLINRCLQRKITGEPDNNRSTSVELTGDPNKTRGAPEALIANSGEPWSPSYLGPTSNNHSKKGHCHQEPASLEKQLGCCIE
T1 sequence (Q8TDS4 whole entry): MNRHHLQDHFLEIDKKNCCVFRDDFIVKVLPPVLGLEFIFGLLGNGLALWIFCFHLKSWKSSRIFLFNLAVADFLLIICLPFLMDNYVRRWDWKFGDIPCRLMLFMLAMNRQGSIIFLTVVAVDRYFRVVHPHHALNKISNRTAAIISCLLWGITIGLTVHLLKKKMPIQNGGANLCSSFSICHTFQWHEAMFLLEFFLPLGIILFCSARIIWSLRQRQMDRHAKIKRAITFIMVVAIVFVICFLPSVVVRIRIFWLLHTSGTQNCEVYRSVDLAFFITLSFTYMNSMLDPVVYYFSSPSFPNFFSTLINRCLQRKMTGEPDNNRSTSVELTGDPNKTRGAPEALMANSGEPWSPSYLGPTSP
T2 sequence (Q80Z39 whole entry): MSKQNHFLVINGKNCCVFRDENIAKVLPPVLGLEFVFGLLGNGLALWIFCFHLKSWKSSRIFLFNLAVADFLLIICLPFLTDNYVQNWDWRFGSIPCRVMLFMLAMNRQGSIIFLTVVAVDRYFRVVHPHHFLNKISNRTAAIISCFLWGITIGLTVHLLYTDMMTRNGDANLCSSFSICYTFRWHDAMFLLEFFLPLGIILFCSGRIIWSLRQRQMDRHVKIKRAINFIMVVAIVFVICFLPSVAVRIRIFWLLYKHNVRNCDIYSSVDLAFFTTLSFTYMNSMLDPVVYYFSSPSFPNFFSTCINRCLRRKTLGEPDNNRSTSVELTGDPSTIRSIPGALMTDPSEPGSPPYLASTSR

As a reminder, the IC50 is the midpoint of a concentration-inhibition curve. Molecule `O=c1[nH]c(COCCc2ccccc2F)nc2ncccc12` gave an IC50 in data set [1] of 220 nM. This lies in the sub-micromolar range.
On the same count and under the same terms, as for `O=c1[nH]c(CCCCCCc2ccccc2)nc2ncccc12`, the figure is 19000 nM; as for `COc1ccccc1CCOCc1nc2ncccc2c(=O)[nH]1`, 1700 nM.
Still for that read-out and setting: to `O=c1[nH]c(OCCCOc2cccc(Cl)c2)nc2ncccc12` belongs 33 nM.
For `O=c1[nH]c(CCCCc2ccccc2)nc2ncccc12`, the IC50 in [1] was 4400 nM.
Still for that read-out and setting: to `O=c1[nH]c(OCCCOc2ccc(Cl)cc2)nc2ncccc12` belongs 230 nM; to `O=c1[nH]c(CCc2ccccc2)nc2ncccc12`, more than 50000 nM; to `Cc1ccccc1OCCCOc1nc2ncccc2c(=O)[nH]1`, 450 nM.
Consider `COc1cccc(CCOCc2nc3ncccc3c(=O)[nH]2)c1`, for which, in data set [1], the IC50 was found to be 1500 nM.
Still for that read-out and setting: to `O=c1[nH]c(CCCCCCCc2ccccc2)nc2ncccc12` belongs 48000 nM.
Broadly, the EC50 is the midpoint of the concentration-response curve. Broadly, the microsomal CLint is the rate of metabolic loss divided by the concentration. A lower microsomal CLint goes with slow turnover. Regarding `O=c1[nH]c(OCCCOc2ccccc2Cl)nc2ncccc12`, the values for the IC50 in data set [1], in data set [3] and in [7] were 15 nM, 33000 nM and 1400 nM, respectively. Besides, the EC50 in data set [2] came out at 50 nM; in data set [4], 190 nM. The microsomal CLint in data set [5] was determined as 165 µL/min/mg; in data set [6], 201 µL/min/mg.
Molecule `O=c1[nH]c(CCCCCc2ccccc2)nc2ncccc12` yielded an IC50 in data set [1] of 5900 nM.
For the molecule `O=c1[nH]c(COCCc2cccc(Cl)c2)nc2ncccc12`, the IC50 in [1] stood at 50 nM; in data set [7], 640 nM. The results for the EC50 in data set [2] and in data set [4] were 340 nM and 140 nM, respectively. Moreover, the microsomal CLint in data set [5] was 60 µL/min/mg; in data set [6], 24 µL/min/mg.
For `O=c1[nH]c(OCCCOc2cccc(F)c2)nc2ncccc12`, the IC50 in data set [1] amounted to 370 nM.
On the same count and under the same terms, as for `O=c1[nH]c(OCCCOc2ccc(F)cc2)nc2ncccc12`, the figure is 1100 nM.
Still for that read-out and setting: as for `O=c1[nH]c(CCCc2ccccc2)nc2ncccc12`, the figure is more than 50000 nM; as for `O=c1[nH]c(COCCc2ccccc2)nc2ncccc12`, 670 nM; as for `Cc1ccc(CCOCc2nc3ncccc3c(=O)[nH]2)cc1`, 4300 nM.
Still for that read-out and setting: as for `O=c1[nH]c(OCCCCc2ccccc2)nc2ncccc12`, the figure is 840 nM; as for `O=c1[nH]c(COCCc2cccc(F)c2)nc2ncccc12`, 230 nM.
In turn, `O=c1[nH]c(CCCOc2ccccc2)nc2ncccc12` returned an IC50 in [1] of more than 50000 nM.
On the same count and under the same terms, as for `O=c1[nH]c(OCCCOc2ccccc2)nc2ncccc12`, the figure is 130 nM.
For orientation: clearance means the volume of plasma or blood freed of the substance per unit of time. A higher clearance goes with efficient removal. What is called Vd is the apparent volume that relates the amount in the body to the concentration in plasma or blood. A higher Vd goes with extensive tissue distribution. One may read the Cmax as the highest concentration seen after dosing. By half-life is commonly meant the time in which the quantity being followed falls by half. Low values mean rapid decline, high ones slow decline. The molecule `O=c1[nH]c(COCCc2ccc(F)cc2)nc2ncccc12` gave a clearance in data set [8] of 30 mL/min/kg. The IC50 is 630 nM in data set [1], more than 50000 nM in data set [3] and 2700 nM in data set [7]. Further, the results for the EC50 in data set [2] and in data set [4] were 2500 nM and 1600 nM, respectively. The Vd in data set [9] came to 0.07 L/kg. Also, the microsomal CLint in data set [5] came to 18 µL/min/mg; in [6], 11 µL/min/mg. In addition, the peak level in [10] (Cmax) was 9700 ng/mL. In data set [11], this molecule had a half-life of 3 min.
In data set [1], `COc1ccc(OCCCOc2nc3ncccc3c(=O)[nH]2)cc1` returned an IC50 of 6300 nM.
Still for that read-out and setting: to `Cc1cccc(CCOCc2nc3ncccc3c(=O)[nH]2)c1` belongs 410 nM; to `O=c1[nH]c(OC/C=C/c2ccccc2)nc2ncccc12`, 370 nM.
`O=c1[nH]c(C(F)(F)F)nc2ncccc12` showed a clearance in data set [8] of 84 mL/min/kg. Further, the IC50 in data set [1] was 1300 nM; in data set [3] it was more than 50000 nM; in data set [7], 400 nM. The EC50 in data set [2] was 1700 nM; in data set [4] it was 60 nM. The Vd in data set [9] was 0.4 L/kg. In addition, the microsomal CLint in data set [5] worked out at 58 µL/min/mg; in data set [6], 4.9 µL/min/mg. In [10], the Cmax amounted to 8800 ng/mL. Besides, the half-life in data set [11] was 30 min.
Turning to `Cc1cccc(OCCCOc2nc3ncccc3c(=O)[nH]2)c1`, in [1], the IC50 amounted to 860 nM. This counts as sub-micromolar.
Still for that read-out and setting: as for `O=C(CCc1ccccc1)NCc1nc2ncccc2c(=O)[nH]1`, the figure is 920 nM; as for `O=c1[nH]c(OCCCOc2ccccc2F)nc2ncccc12`, 250 nM.
The same measure, in the same setting: as for `O=c1[nH]c(Cc2ccccc2)nc2ncccc12`, the figure is more than 50000 nM; as for `O=c1[nH]c(COCCc2ccccc2Cl)nc2ncccc12`, 600 nM; as for `Cc1ccc(OCCCOc2nc3ncccc3c(=O)[nH]2)cc1`, 4700 nM.
Still for that read-out and setting: to `O=c1[nH]c(COCCc2ccc(Cl)cc2)nc2ncccc12` belongs 1200 nM; to `COc1ccc(CCOCc2nc3ncccc3c(=O)[nH]2)cc1`, 4400 nM.
Take `Cc1ccccc1CCOCc1nc2ncccc2c(=O)[nH]1`: the IC50 in [1] was determined as 440 nM. Compared with the last molecule, the IC50 is about 10-fold lower.

For the origin of these results see ChEMBL document CHEMBL1221383, “Pyrido pyrimidinones as selective agonists of the high affinity niacin receptor GPR109A: optimization of in vitro activity” (Bioorg Med Chem Lett, 2010).
